Screens deposited in PubChem BioAssay by several laboratories.
Sampled rows, rich in hits. Any-hit rate of the full collection: about 2%.
PLK1 inh – blocks human PLK1 kinase activity; recombinant PLK1 kinase, TR-FRET peptide phosphorylation; inhibition, % at 10 µM; 97,000 tested, 0.53% active; AID 619;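 active = inhibition of 50% or more in the single-concentration screen; inactive = inhibition below 50%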
Target sequence (P53350 whole entry, looked up): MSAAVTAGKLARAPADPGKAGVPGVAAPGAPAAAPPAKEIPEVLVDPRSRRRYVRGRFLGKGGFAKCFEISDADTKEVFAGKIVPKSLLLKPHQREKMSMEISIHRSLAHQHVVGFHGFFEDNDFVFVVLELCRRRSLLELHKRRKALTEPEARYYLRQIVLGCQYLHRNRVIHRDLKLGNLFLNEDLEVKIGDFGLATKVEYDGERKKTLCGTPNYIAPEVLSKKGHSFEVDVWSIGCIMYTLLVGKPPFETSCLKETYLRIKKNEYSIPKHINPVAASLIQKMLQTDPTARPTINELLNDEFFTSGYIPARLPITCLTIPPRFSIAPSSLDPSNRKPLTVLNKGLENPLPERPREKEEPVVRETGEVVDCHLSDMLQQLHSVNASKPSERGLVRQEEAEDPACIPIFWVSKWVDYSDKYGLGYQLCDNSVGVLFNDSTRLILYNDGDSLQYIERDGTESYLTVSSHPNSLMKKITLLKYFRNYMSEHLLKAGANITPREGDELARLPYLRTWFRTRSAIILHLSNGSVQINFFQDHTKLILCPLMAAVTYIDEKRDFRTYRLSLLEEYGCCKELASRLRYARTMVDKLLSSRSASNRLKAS
EphB4 ephrin blk – EphB4-ephrin-B2 interaction antagonism. P54760. EphB4 LBD / TNYL-RAW-Alexa532 peptide, fluorescence polarization. inhibition, % at 7 µM. 97,000 tested, 0.15% active. AID 720;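 active = inhibition above the screen-wide mean inhibition plus 3 SD, cut at about 15% in these data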
PTPN22 inh 2 – inhibitors of human LYP (PTPN22) phosphatase | 96,000 tested, 0.21% active | recombinant LYP catalytic domain, DiFMUP fluorescence | inhibition, % at 2 µM | Q9Y2R2;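 active = inhibition at 2 µM at or above a set limit, the screen mean plus 3 SD, cut at about 24% in these data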
Plk1 PBD FP – blocks phosphopeptide binding to human Plk1 polo box domain. P53350. Plk1 PBD phosphopeptide binding, fluorescence polarization. inhibition, %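 (tested at about 20 µM)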. 97,000 tested, 0.13% active. AID 693; in the data active = inhibition above about 34%, passing the limit was not always enough
HIV Rev-RRE inh – inhibitors of HIV-1 Rev-RRE RNA interaction. P05866. Rev peptide-RRE RNA binding, FRET. inhibition, % at 8 µM. 97,000 tested, 0.79% active. AID 704;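 active = inhibition above the screen-wide mean plus 3 SD, cut at about 35% in these data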
Target sequence (P05866 whole entry, looked up): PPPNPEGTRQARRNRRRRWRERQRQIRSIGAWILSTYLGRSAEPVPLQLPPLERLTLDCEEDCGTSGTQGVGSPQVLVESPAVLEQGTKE
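System: Cy5-labelled duplex RRE RNA binding fluorescein-labelled HIV Rev peptide; Signal: fluorescein-to-Cy5 FRET, 480 nm excitation; Also added: labelled Rev peptide; Compound: one concentration, 8 µM nominal; Buffer or medium: HEPES pH 7.5 salt buffer with EDTA; Read-out: % inhibition of FRET ratio versus controls; Schedule: 5 min preincubation and 15 min binding, 25 °C.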
LYP act – increases human PTPN22 phosphatase activity; Q9Y2R2; recombinant LYP, DiFMUP fluorescence; 0 = plate median, 100 = signal doubled; activation, % at 2 µM; 96,000 tested, 0.11% active;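 active = activation at 2 µM above a set limit, the mean plus 5 SD, cut at about 37% in these data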
PLK1 inh conf – confirmation of human PLK1 kinase inhibitors; recombinant PLK1 kinase, TR-FRET peptide phosphorylation; inhibition, % at 10 µM; shares compounds with PLK1 inh; AID 744; 210 tested, 20% active;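 active = inhibition at or above 50% in each of two repeat confirmation tests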
TR-FRET interf – Plk1 assay compound interference counter-screen hit; shares compounds with PLK1 inh; inhibition (interference), % at 10 µM; 210 tested, under 10 active; Plk1 TR-FRET assay interference, compound added post-reaction;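 active = both duplicate runs show 50% or greater inhibition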
Large screens that a line does not name were inactive (follow-up assays come after a bar, where shown).

O=c1cc(CSc2nc3cc(Cl)ccc3o2)nc2sccn12	none
Cc1ccc(Cl)c2c1NC(=O)C2(O)CC(=O)c1ccccc1O (stereo not given)	none
Brc1ccc(Oc2nnnn2-c2ccccc2)cc1	PLK1 inh 74.5 (no result: PTPN22 inh 2, LYP act) | PLK1 inh conf inactive | TR-FRET interf inactive
CCc1ccc(N(CC(=O)NC2CCCCC2)S(=O)(=O)c2c(C)noc2C)cc1	PLK1 inh 73.9 (no result: PTPN22 inh 2, LYP act) | PLK1 inh conf inactive | TR-FRET interf inactive
COc1ccc(-c2cn3c(C)c(C(=O)N4CCN(c5ccc(F)cc5)CC4)sc3n2)cc1	none
O=C1N/C(=C\c2ccc(N3CCOCC3)c(F)c2)C(=O)N1Cc1ccccc1	none
CC(C)OCCCNC(=O)C1CCN(S(=O)(=O)N2CCCCC2)CC1	none
COc1cccc(NC(=O)CN2C(=O)COc3ccc(Cl)cc32)c1	PLK1 inh 76.3 (no result: PTPN22 inh 2, LYP act) | PLK1 inh conf inactive | TR-FRET interf inactive
O=C(Nc1ccc2nc(-c3cccs3)c(-c3cccs3)nc2c1)N1CCOCC1	none
CCOC(=O)c1cccc(NC(=O)COc2ccc([N+](=O)[O-])cc2)c1	none
O=C(CSc1nnc(-c2ccccc2)o1)N1CCc2ccccc2C1	none
Nc1[nH]ncc1N=Nc1ccc(Cl)cc1	PLK1 inh 83.1 | PLK1 inh conf 74.6 | TR-FRET interf inactive
CCn1c(=O)cc(SCC(=O)NCCCN2CCN(c3ccccc3F)CC2)c2ccccc21	none
Cc1ccc(-c2noc(C3CCCN(C(=O)c4c(F)cccc4F)C3)n2)cc1 (stereo not given)	PLK1 inh 124.7 | PLK1 inh conf inactive | TR-FRET interf inactive
Cc1cc(-c2c(C)n([O-])c(C)c(C)[n+]2=O)ccc1F	none
CC(C)C(NC(=O)c1ccccc1)C(=O)NCc1ccccn1 (stereo not given)	none
COc1cccc(-c2nnc(SCC(=O)Nc3ccc(S(N)(=O)=O)cc3)n2C)c1	PLK1 inh 110.0 | PLK1 inh conf inactive | TR-FRET interf inactive
Cc1ccc(C)c(S(=O)(=O)C(C#N)c2nc3ccccc3nc2N2CCOCC2)c1 (stereo not given)	none
CN(CCNC(=O)c1cn(C)c2ccc(S(=O)(=O)N(C)C)cc2c1=O)CCc1ccccc1	PLK1 inh 75.0 (no result: PTPN22 inh 2, LYP act) | PLK1 inh conf inactive | TR-FRET interf inactive
COc1ccc(NC(=O)N2CCCC2)cc1OC	none
CN=c1scc(C)n1/N=C/c1ccc(O)c(O)c1O	PLK1 inh 81.5 | PLK1 inh conf 85.5 | TR-FRET interf 69.9
CCCCSc1nnc(-c2cc(Br)ccc2N)c(=O)[nH]1	none
CC(C)n1c(SCc2ccccc2F)nc2c1c(=O)n(C)c(=O)n2C	PLK1 inh 77.8 (no result: PTPN22 inh 2, LYP act) | PLK1 inh conf inactive | TR-FRET interf inactive
Cc1ccccc1NC(=O)c1ccc(S(=O)(=O)N(C)C)cc1	PLK1 inh 72.3 (no result: PTPN22 inh 2, LYP act) | PLK1 inh conf inactive | TR-FRET interf inactive
O=C(Nc1ccccc1)Nc1nccs1	PLK1 inh 93.0 | PLK1 inh conf inactive | TR-FRET interf inactive
COc1ccc(C(=O)Nn2cnnc2)c(OC)c1	none
Cc1cc(C)cc(OCC(O)CN2C(=O)NC(C)(C)C2=O)c1 (stereo not given)	PLK1 inh 71.6 (no result: PTPN22 inh 2, LYP act) | PLK1 inh conf inactive | TR-FRET interf inactive
CCc1cc(=O)oc2c(CN3CCN(C)CC3)c(O)c(Cl)cc12	none
O=C(Cn1nc(Cc2cccnc2)c2ccccc2c1=O)NCc1ccc2c(c1)OCO2	PLK1 inh 72.3 (no result: PTPN22 inh 2, LYP act) | PLK1 inh conf inactive | TR-FRET interf inactive
O=C(Cn1c(O)c(/C=C2\C=Nc3ccccc32)sc1=O)Nc1ccc2c(c1)OCO2	none
CS(=O)(=O)Cc1nc2ccccc2oc1=O	none
O=C(COc1ccccc1)Nc1nnc(-c2ccc(Cl)s2)o1	PLK1 inh 72.3 (no result: PTPN22 inh 2, LYP act) | PLK1 inh conf inactive | TR-FRET interf inactive
COc1ccccc1NC(=O)c1ccc(S(=O)(=O)N2CCOCC2)cc1	none
O=C(O)c1ccc2c(c1)[C@@H]1C=CC[C@@H]1[C@H](c1ccccn1)N2	PLK1 inh 71.9 | PLK1 inh conf 59.4 | TR-FRET interf inactive
CCN1CCN(CC(=O)Nc2ccc3c(c2)OCCO3)C(=O)C1=O	PLK1 inh 73.1 (no result: PTPN22 inh 2, LYP act) | PLK1 inh conf inactive | TR-FRET interf inactive
COc1ccccc1NC(=O)C1CCCN1C(=O)NCc1ccccc1 (stereo not given)	none
CCOc1ccc2nc(SCC(=O)Nc3ccc4c(c3)OCCO4)[nH]c2c1	none
CCOc1ccc(N2Nc3n[nH]c(N)c3N2)cc1	PLK1 inh 78.4 | PLK1 inh conf 68.2 | TR-FRET interf inactive
O=C(CN(Cc1ccccc1)S(=O)(=O)c1ccc(Br)cc1)NCc1ccco1	PLK1 inh 84.9 | PLK1 inh conf inactive | TR-FRET interf inactive
COCCN(CC(=O)NCc1ccc2c(c1)OCO2)C(=O)CCC(=O)Nc1nccs1	none
Cc1cccc(NC(=S)N(C)C2(c3ccccc3Cl)CCCCC2=O)c1 (stereo not given)	none
CCOc1ccc(NC(=O)CN2C(=O)COc3ccc(Cl)cc32)cc1	none
CCOc1ccc(C)cc1S(=O)(=O)Nc1ccc(Cl)cn1	none
Cc1ncc([N+](=O)[O-])n1CCOC(=O)Nc1ccc(Cl)c(Cl)c1	PLK1 inh 84.5 | PLK1 inh conf 70.8 | TR-FRET interf inactive
O=C(NCc1ccc2c(c1)OCO2)c1ccc(CS(=O)(=O)c2ccc(Br)cc2)o1	PLK1 inh 76.2 (no result: PTPN22 inh 2, LYP act) | PLK1 inh conf inactive | TR-FRET interf inactive
NC(=O)CSc1nnc(-c2ccncc2)n1-c1ccc(Cl)cc1	PLK1 inh 72.7 (no result: PTPN22 inh 2, LYP act) | PLK1 inh conf inactive | TR-FRET interf inactive
CN(CCCn1c(=S)[nH]c2ncccc2c1=O)Cc1ccccc1	none
C/C(O)=C\c1nc2ccccc2oc1=O	PLK1 inh 124.3 | PLK1 inh conf inactive | TR-FRET interf inactive
C=C(C)c1cccc(C(C)(C)NC(=O)N2CCN(c3ccccn3)CC2)c1	PLK1 inh 74.3 (no result: PTPN22 inh 2, LYP act) | PLK1 inh conf inactive | TR-FRET interf inactive
COc1ccc(N2Nc3n[nH]c(N)c3N2)cc1	PLK1 inh 79.5 | PLK1 inh conf 73.7 | TR-FRET interf inactive
Cc1ccc(NC(=O)CSc2nc3nc(C)cc(C)c3c(=O)[nH]2)cc1	PLK1 inh 73.0 | PLK1 inh conf inactive | TR-FRET interf inactive
CC1Cc2ccccc2N1C(=O)CSc1nnnn1-c1ccc2c(c1)OCCO2 (stereo not given)	none
CCc1ccccc1N1CC23C=CC(O2)C(C(=O)OCC(C)C)C3C1=O (stereo not given)	PLK1 inh 71.7 (no result: PTPN22 inh 2, LYP act) | PLK1 inh conf inactive | TR-FRET interf inactive
COc1cccc(OC)c1C(=O)N1CCOCC1	none
C=CCSc1nnc(-c2cc(Br)ccc2N)c(=O)[nH]1	PLK1 inh 71.0 (no result: PTPN22 inh 2, LYP act) | PLK1 inh conf inactive | TR-FRET interf inactive
